# Source: article PMC5497587 (Molecular pharmaceutics, 2017)
# Columns and labels:
# [1] = tested on: human and guinea pig smooth muscle tissue; conditions: cited from earlier work
# [2] = cited from earlier work
# [3] = tested on: GABAARs expressed on splenocytes; test: Automated patch-clamp electrophysiology for splenocytes; assay type: cell-based, mouse; conditions: splenocytes from ova s/c mice
# [4] = tested on: inflammatory cells in bronchoalveolar lavage fluid; test: Inflammatory cells in BALF of ova s/c BALB/c mice; assay type: in vivo, mouse
# Method in brief: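 Male BALB/c mice (5–10 wk), ova-sensitised/challenged, 10 per group; dexamethasone 4 mg/kg i.p. daily for 8 days (10% DMSO/40% propylene glycol/50% PBS); test compounds 100 mg/kg b.i.d. by gavage for 5 days. BAL with 1 ml Ca/Mg-free PBS, RBC lysis, Fc block, 30 min 4 °C antibody staining. CD45+ count gives cells/ml; CCR3+/GR1+/CD4+/CD11b+ frequencies × total; mean ± SEM versus vehicle.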
# [5] = tested on: airway hyperresponsiveness and airway eosinophilia; conditions: cited from earlier work
compound,measurement,setting,value
C#Cc1ccc2c(c1)C(c1ccccc1F)=N[C@H](C)c1c(C(=O)OCC)ncn1-2 [SH-053-2′F-R-CH3],smooth muscle relaxation ex vivo,[1],relax human and guinea pig smooth muscle tissue
same,blood brain barrier crossing,[2],can cross the blood brain barrier
NCc1cc(=O)[nH]o1 [muscimol],induced current change relative to current change induced by GABA,[3],around 50%
C[C@@H]1C[C@H]2[C@@H]3CCC4=CC(=O)C=C[C@]4(C)[C@@]3(F)[C@@H](O)C[C@]2(C)[C@@]1(O)C(=O)CO [dexamethasone],CD4+ T cell population in BALF,[4]; 4 mg/kg i.p. for 8 days,significantly reduced
same,CD11b+ leukocyte population in BALF,[4]; i.p. 4 mg/kg daily for 8 days,as did dexamethasone treatment
same,eosinophils (CCR3+) in BALF by flow cytometry,[4]; i.p. 4 mg/kg daily for 8 days,almost completely eliminated
same,reduction of white blood cells in BALF,"[4]; i.p. 4 mg/kg daily for 8 days, compared with compounds 1 and 2",more pronounced
same,AHR in ova s/c mice,[5]; dexamethasone treated ova s/c mice,reduced AHR
C=CCc1ccc(O)c(-c2ccc(O)c(CC=C)c2)c1 [honokiol],AHR and lung eosinophilia,"[5]; acute and chronic administration, ova s/c mouse asthma model",reduced AHR and lung eosinophilia
